Data published in ChEMBL document CHEMBL4325893, “Synthesis and antibacterial profiles of targeted triclosan derivatives” (2019).
In brackets after ≈: the same amount, converted by molar mass.

Experiments:
Staphylococcus aureus [1] = test: Antibacterial activity against Staphylococcus aureus ATCC 6538 after 18 hrs; type: functional; conditions: ATCC 6538, 18 h
Outline: (§1)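 Broth microdilution in Nutrient Broth No. 2; stocks in ethanol diluted to 0.01–128 µg/ml (triclosan) or 0.25–256 µg/ml (glycosides). Overnight 37 °C NB2 cultures diluted 1 in 10^4 in saline and added to the dilutions. Incubation at 37 °C with agitation, OD read every 15 min; MIC is the lowest concentration preventing any OD rise after 18 h.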

Staphylococcus aureus [2] = test: Antibacterial activity against Staphylococcus aureus ATCC 6538P after 18 hrs; type: functional; outline: as §1
Staphylococcus aureus [3] = test: Antibacterial activity against Staphylococcus aureus ATCC 9144 after 18 hrs; type: functional; conditions: ATCC 9144, 18 h; outline: as §1
Staphylococcus aureus [4] = test: Antibacterial activity against Staphylococcus aureus ATCC 25923 after 18 hrs; type: functional; conditions: ATCC 25923, 18 h; outline: as §1
Staphylococcus aureus [5] = test: Antibacterial activity against Staphylococcus aureus ATCC 29213 after 18 hrs; type: functional; conditions: ATCC 29213, 18 h; outline: as §1
Staphylococcus aureus [6] = test: Antibacterial activity against Staphylococcus aureus NCTC 13758 after 18 hrs; type: functional; conditions: NCTC 13758, 18 h; outline: as §1
Staphylococcus aureus [7] = test: Antibacterial activity against Staphylococcus aureus OCC 104 after 18 hrs; type: functional; conditions: OCC 104, 18 h; outline: as §1
Staphylococcus aureus [8] = test: Antibacterial activity against Staphylococcus aureus OCC 106 after 18 hrs; type: functional; conditions: OCC 106, 18 h; outline: as §1
[9] = system: Staphylococcus epidermidis; test: Antibacterial activity against Staphylococcus epidermidis 155 after 18 hrs; type: functional; conditions: Staphylococcus epidermidis, 155, 18 h; outline: as §1
[10] = system: Staphylococcus epidermidis; test: Antibacterial activity against Staphylococcus epidermidis ATCC 12228 after 18 hrs; type: functional; conditions: ATCC 12228, 18 h; outline: as §1
[11] = system: Staphylococcus epidermidis; test: Antibacterial activity against Staphylococcus epidermidis ATCC 14990 after 18 hrs; type: functional; conditions: ATCC 14990, 18 h; outline: as §1
[12] = system: Staphylococcus haemolyticus; test: Antibacterial activity against Staphylococcus haemolyticus OCC 2223 after 18 hrs; type: functional; conditions: OCC 2223, 18 h
Outline: (§2)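 Broth microdilution in Nutrient Broth No. 2. Ethanol stocks were diluted in broth to 0.01–128 µg/ml for triclosan and 0.25–256 µg/ml for glycosides. Overnight 37°C NB2 cultures were diluted 1 in 10^4 in saline and added to the wells. Plates were incubated at 37°C with OD read every 15 min after agitation. MIC was the lowest concentration giving no OD increase at 18 h.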

[13] = system: Staphylococcus saprophyticus; test: Antibacterial activity against Staphylococcus saprophyticus ATCC 15305 after 18 hrs; type: functional; conditions: ATCC 15305, 18 h; outline: as §2
Streptococcus agalactiae = test: Antibacterial activity against Streptococcus agalactiae OCC 182 after 18 hrs; type: functional; conditions: OCC 182, 18 h; outline: as §2
Streptococcus pneumoniae [14] = test: Antibacterial activity against Streptococcus pneumoniae 6305 after 18 hrs; type: functional; conditions: Streptococcus pneumoniae, 6305, 18 h; outline: as §2
Streptococcus pneumoniae [15] = test: Antibacterial activity against Streptococcus pneumoniae ATCC 49619 after 18 hrs; type: functional; conditions: ATCC 49619, 18 h; outline: as §2
Streptococcus pyogenes = test: Antibacterial activity against Streptococcus pyogenes ATCC 19615 after 18 hrs; type: functional; conditions: ATCC 19615, 18 h; outline: as §2
Streptococcus viridans = test: Antibacterial activity against Streptococcus viridans OCC 234 after 18 hrs; type: functional; conditions: OCC 234, 18 h; outline: as §2
[16] = system: Salmonella enterica subsp. enterica serovar Abony; test: Antibacterial activity against Salmonella enterica subspecies enterica serotype Abony NCTC 6017 after 18 hrs; type: functional; conditions: NCTC 6017, 18 h; outline: as §1
[17] = Antibacterial activity against Salmonella enterica subspecies enterica serotype Arizonae OCC 706 after 18 hrs; type: functional, Salmonella enterica subsp. enterica serovar Arizonae; conditions: OCC 706, 18 h; outline: as §1
[18] = Antibacterial activity against Salmonella enterica subspecies enterica serotype Dublin OCC 627 after 18 hrs; type: functional, Salmonella enterica subsp. enterica serovar Dublin; conditions: OCC 627, 18 h; outline: as §1
Salmonella enteritidis = test: Antibacterial activity against Salmonella enterica subspecies enterica serotype Enteritidis 13076 after 18 hrs; type: functional, Salmonella enterica subsp. enterica serovar Enteritidis; conditions: Salmonella enterica, 13076, 18 h; outline: as §1
[19] = Antibacterial activity against Salmonella enterica subspecies enterica serotype Indiana OCC 597 after 18 hrs; type: functional, Salmonella enterica subsp. enterica serovar Indiana; conditions: OCC 597, 18 h; outline: as §1
[20] = Antibacterial activity against Salmonella enterica subspecies enterica serotype Infantis OCC 2133 after 18 hrs; type: functional, Salmonella enterica subsp. enterica serovar Infantis; conditions: OCC 2133, 18 h; outline: as §1
[21] = Antibacterial activity against Salmonella enterica subspecies enterica serotype Nottingham NCTC 7832 after 18 hrs; type: functional, Salmonella enterica subsp. enterica serovar Nottingham; conditions: NCTC 7832, 18 h; outline: as §1
[22] = Antibacterial activity against Salmonella enterica subspecies enterica serotype Poona NCTC 4840 after 18 hrs; type: functional, Salmonella enterica subsp. enterica serovar Poona; conditions: NCTC 4840, 18 h; outline: as §1
[23] = Antibacterial activity against Salmonella enterica subspecies enterica serotype Pullorum OCC 273 after 18 hrs; type: functional, Salmonella enterica subsp. enterica serovar Pullorum; conditions: OCC 273, 18 h; outline: as §1
Salmonella typhimurium = test: Antibacterial activity against Salmonella enterica subspecies enterica serotype typhimurium ATCC 14028 after 18 hrs; type: functional, Salmonella enterica subsp. enterica serovar Typhimurium; conditions: ATCC 14028, 18 h; outline: as §1
[24] = Antibacterial activity against Salmonella enterica subspecies enterica serotype Virchow NCTC 5742 after 18 hrs; type: functional, Salmonella enterica subsp. enterica serovar Virchow; conditions: NCTC 5742, 18 h; outline: as §1

MIC (Staphylococcus aureus [1]): 4 to 8 µg/mL (≈ 9.49 to 19 µM)
MIC (Staphylococcus aureus [2]): 4 to 8 µg/mL (≈ 9.49 to 19 µM)
MIC (Staphylococcus aureus [3]): 4 to 8 µg/mL (≈ 9.49 to 19 µM)
MIC (Staphylococcus aureus [4]): 4 to 8 µg/mL (≈ 9.49 to 19 µM)
MIC (Staphylococcus aureus [5]): 4 to 8 µg/mL (≈ 9.49 to 19 µM)
MIC (Staphylococcus aureus [6]): 4 to 8 µg/mL (≈ 9.49 to 19 µM)
MIC (Staphylococcus aureus [7]): 4 to 8 µg/mL (≈ 9.49 to 19 µM)
MIC (Staphylococcus aureus [8]): 4 to 8 µg/mL (≈ 9.49 to 19 µM)
MIC [9]: 8 to 16 µg/mL (≈ 19 to 37.9 µM)
MIC [10]: 8 to 16 µg/mL (≈ 19 to 37.9 µM)
MIC [11]: 8 to 16 µg/mL (≈ 19 to 37.9 µM)
MIC [13]: 64 µg/mL (≈ 152 µM)
MIC (Streptococcus agalactiae): 128 µg/mL (≈ 304 µM)
MIC (Streptococcus pneumoniae [14]): 64 µg/mL (≈ 152 µM)
MIC (Streptococcus pneumoniae [15]): 64 µg/mL (≈ 152 µM)
MIC (Streptococcus pyogenes): 32 µg/mL (≈ 75.9 µM)
MIC (Streptococcus viridans): 128 µg/mL (≈ 304 µM)
MIC [16]: 32 to 64 µg/mL (≈ 75.9 to 152 µM)
MIC [17]: 32 to 64 µg/mL (≈ 75.9 to 152 µM)
MIC [18]: 32 to 64 µg/mL (≈ 75.9 to 152 µM)
MIC (Salmonella enteritidis): 32 to 64 µg/mL (≈ 75.9 to 152 µM)
MIC [19]: 32 to 64 µg/mL (≈ 75.9 to 152 µM)
MIC [20]: 32 to 64 µg/mL (≈ 75.9 to 152 µM)
MIC [21]: 32 to 64 µg/mL (≈ 75.9 to 152 µM)
MIC [22]: 32 to 64 µg/mL (≈ 75.9 to 152 µM)
MIC [23]: 32 to 64 µg/mL (≈ 75.9 to 152 µM)
MIC (Salmonella typhimurium): 32 to 64 µg/mL (≈ 75.9 to 152 µM)
MIC [24]: 32 to 64 µg/mL (≈ 75.9 to 152 µM)
SMILES: O[C@@H]1[C@H](Oc2cc(Cl)ccc2Oc2ccc(Cl)cc2Cl)OC[C@@H](O)[C@H]1O
MIC [12]: 128 µg/mL (≈ 304 µM)
